Test results as given in ChEMBL document CHEMBL5143728, “Next-Generation Diprovocims with Potent Human and Murine TLR1/TLR2 Agonist Activity That Activate the Innate and Adaptive Immune Response” (J Med Chem, 2022).

Legend:
Toll-like receptor 1/2 [1] = molecular target: Toll-like receptor 1/2 (Mus musculus, UniProt Q9EPQ1+Q9QUN7); test: Agonist activity at TLR1/TLR2 in wild type C57BL/6J mouse macrophages assessed as stimulation of TNF alpha release measured for 4 hrs by ELISA based assay; type: cell-based, Macrophage
Toll-like receptor 1/2 (Mus musculus, UniProt Q9EPQ1+Q9QUN7), sequence (Q9QUN7 whole entry): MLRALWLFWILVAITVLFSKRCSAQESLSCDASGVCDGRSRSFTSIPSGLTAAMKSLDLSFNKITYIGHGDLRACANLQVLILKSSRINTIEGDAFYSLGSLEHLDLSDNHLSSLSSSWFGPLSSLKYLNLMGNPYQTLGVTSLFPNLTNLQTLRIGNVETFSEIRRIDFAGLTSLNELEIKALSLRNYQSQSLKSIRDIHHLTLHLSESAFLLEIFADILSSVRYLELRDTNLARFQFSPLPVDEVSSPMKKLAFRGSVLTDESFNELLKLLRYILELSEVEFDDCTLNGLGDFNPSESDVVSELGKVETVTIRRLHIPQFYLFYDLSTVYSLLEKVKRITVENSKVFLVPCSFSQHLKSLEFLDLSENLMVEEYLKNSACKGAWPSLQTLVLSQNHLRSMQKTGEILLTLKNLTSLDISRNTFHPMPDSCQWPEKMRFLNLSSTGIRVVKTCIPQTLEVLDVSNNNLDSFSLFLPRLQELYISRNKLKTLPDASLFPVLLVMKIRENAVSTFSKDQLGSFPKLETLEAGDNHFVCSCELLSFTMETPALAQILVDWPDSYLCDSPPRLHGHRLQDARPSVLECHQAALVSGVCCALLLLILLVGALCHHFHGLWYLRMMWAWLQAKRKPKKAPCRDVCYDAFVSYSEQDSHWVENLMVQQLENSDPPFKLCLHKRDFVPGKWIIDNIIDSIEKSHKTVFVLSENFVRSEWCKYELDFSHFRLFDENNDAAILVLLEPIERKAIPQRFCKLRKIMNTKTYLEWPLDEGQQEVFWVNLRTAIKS
Toll-like receptor 1/2 (Mus musculus, UniProt Q9EPQ1+Q9QUN7), sequence (Q9EPQ1 whole entry): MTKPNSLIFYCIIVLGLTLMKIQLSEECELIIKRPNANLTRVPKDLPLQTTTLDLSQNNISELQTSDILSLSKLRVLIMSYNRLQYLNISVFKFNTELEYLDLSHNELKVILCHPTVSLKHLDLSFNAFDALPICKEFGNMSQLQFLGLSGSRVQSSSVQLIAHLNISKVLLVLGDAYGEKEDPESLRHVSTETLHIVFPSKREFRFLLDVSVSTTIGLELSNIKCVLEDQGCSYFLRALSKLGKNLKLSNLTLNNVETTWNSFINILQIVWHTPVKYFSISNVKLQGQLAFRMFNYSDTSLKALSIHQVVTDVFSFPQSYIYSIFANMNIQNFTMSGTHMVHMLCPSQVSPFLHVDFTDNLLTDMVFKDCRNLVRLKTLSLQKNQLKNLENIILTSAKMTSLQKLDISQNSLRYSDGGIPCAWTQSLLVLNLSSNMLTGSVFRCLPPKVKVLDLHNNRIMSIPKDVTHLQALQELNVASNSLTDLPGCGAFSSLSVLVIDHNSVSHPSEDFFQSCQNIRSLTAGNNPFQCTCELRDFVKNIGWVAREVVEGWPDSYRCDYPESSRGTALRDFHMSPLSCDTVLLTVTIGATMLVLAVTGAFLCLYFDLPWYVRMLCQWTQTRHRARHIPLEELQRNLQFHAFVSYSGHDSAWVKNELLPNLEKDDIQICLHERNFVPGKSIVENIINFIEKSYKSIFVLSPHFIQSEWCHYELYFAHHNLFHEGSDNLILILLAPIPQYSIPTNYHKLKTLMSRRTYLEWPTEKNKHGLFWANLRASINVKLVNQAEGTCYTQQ
How it was run: (§1)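 Thioglycolate-elicited peritoneal macrophages from wild type C57BL/6J mice, harvested by PBS lavage 4 d after i.p. 4% thioglycolate. Cultured in DMEM/10% FBS at 37 °C, 5% CO2, seeded at 1 × 10⁵ cells/well and exposed to graded compound concentrations for 4 h, with final DMSO ≤0.5% held constant. LPS served as positive control. Supernatant mouse TNF-α was read by ELISA. EC50 from duplicate means.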

Toll-like receptor 1/2 [2] = molecular target: T1, Toll-like receptor 1/2 (Homo sapiens, UniProt O60603+Q15399); test: Agonist activity at TLR1/TLR2 in human THP-1 derived macrophages assessed as stimulation of TNF alpha release measured for 4 hrs by ELISA based assay relative to diprovocim-1; type: cell-based; set-up: Activity: concentration or dose not given beside the values; details: filed as agonist
T1 sequence (O60603 whole entry): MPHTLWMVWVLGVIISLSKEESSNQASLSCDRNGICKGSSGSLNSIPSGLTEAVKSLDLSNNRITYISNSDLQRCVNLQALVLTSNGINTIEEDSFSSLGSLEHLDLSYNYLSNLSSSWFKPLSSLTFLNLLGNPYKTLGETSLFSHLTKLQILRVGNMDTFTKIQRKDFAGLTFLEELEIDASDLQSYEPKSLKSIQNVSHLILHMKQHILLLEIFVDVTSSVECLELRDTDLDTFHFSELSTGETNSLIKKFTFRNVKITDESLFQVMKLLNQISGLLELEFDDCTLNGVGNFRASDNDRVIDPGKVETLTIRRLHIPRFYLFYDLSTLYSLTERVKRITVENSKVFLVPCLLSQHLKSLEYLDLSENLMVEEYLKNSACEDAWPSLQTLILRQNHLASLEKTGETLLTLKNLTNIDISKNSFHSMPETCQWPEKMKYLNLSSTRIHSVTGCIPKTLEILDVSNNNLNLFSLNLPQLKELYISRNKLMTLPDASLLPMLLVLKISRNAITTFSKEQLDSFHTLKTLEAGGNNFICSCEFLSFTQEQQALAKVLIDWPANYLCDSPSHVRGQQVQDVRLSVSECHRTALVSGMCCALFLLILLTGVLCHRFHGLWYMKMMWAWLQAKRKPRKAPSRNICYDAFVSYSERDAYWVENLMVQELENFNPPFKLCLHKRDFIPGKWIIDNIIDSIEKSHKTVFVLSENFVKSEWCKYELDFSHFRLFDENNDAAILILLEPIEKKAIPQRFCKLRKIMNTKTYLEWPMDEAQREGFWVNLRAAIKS
T1 sequence (Q15399 whole entry): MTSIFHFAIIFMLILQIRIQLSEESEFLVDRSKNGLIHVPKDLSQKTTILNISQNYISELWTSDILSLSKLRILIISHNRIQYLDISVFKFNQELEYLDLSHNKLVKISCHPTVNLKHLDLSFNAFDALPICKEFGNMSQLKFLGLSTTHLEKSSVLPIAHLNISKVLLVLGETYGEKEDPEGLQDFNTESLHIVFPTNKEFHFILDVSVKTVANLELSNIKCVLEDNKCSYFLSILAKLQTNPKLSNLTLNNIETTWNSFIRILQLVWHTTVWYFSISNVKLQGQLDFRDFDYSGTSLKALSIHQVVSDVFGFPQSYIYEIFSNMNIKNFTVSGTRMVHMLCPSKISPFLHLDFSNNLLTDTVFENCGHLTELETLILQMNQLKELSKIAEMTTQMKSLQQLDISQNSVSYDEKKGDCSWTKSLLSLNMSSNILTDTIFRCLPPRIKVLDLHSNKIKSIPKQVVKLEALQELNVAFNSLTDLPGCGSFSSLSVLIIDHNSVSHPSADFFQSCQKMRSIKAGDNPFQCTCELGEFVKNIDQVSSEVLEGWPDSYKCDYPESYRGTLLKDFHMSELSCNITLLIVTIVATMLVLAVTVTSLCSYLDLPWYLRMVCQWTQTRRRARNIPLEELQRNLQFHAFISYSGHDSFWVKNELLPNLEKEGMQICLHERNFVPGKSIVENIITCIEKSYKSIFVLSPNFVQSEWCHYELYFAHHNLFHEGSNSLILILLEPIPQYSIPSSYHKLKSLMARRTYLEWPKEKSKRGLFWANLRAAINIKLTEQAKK
How it was run: (§2)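 THP-1 cells differentiated with 100 nM PMA in RPMI/10% FBS for 24 h, washed, then rested 24 h in fresh medium. Seeded at 0.5 × 10⁵ cells/well and exposed to graded compound concentrations for 4 h, with final DMSO held at 0.1%. LPS served as positive control and DMSO as negative control. Supernatant human TNF-α was read by ELISA. EC50 from duplicate means.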

[3] = molecular target: Toll-like receptor 1/2 (Mus musculus) (UniProt Q9QUN7+Q9EPQ1); test: Agonist activity at TLR1/TLR2 in wild type C57BL/6J mouse macrophages assessed as stimulation of TNF alpha release measured for 4 hrs by ELISA based assay relative to diprovocim-1; type: cell-based; set-up: Activity: concentration or dose not given beside the values; details: Macrophage, filed as agonist; how it was run: as §1
Toll-like receptor 1/2 [4] = molecular target: T1, Toll-like receptor 1/2; test: Agonist activity at TLR1/TLR2 in human THP-1 derived macrophages assessed as stimulation of TNF alpha release measured for 4 hrs by ELISA based assay; type: cell-based; how it was run: as §2

SMILES	EC50 (Toll-like receptor 1/2 [1])	Activity (Toll-like receptor 1/2 [2])	Emax (Toll-like receptor 1/2 [2])	Emax [3]	EC50 (Toll-like receptor 1/2 [4])	Activity [3]
COC(=O)CCOCCOCCOCCNC(=O)[C@@H]1CN(C(=O)c2ccc(C(=O)N3C[C@@H](C(=O)N[C@H]4C[C@@H]4c4ccccc4)[C@H](C(=O)N[C@H]4C[C@@H]4c4ccccc4)C3)cc2)C[C@H]1C(=O)N[C@H]1C[C@@H]1c1ccccc1	> 500 nM	110%				
CCCCCCCCCCCCNC(=O)[C@@H]1CN(C(=O)c2ccc(C(=O)N3C[C@@H](C(=O)N[C@H]4C[C@@H]4c4ccccc4)[C@H](C(=O)N[C@H]4C[C@@H]4c4ccccc4)C3)cc2)C[C@H]1C(=O)N[C@H]1C[C@@H]1c1ccccc1	2.1 nM		110%	100%	0.1 nM	
CCCCCCCCCCNC(=O)[C@@H]1CN(C(=O)c2ccc(C(=O)N3C[C@@H](C(=O)N[C@H]4C[C@@H]4c4ccccc4)[C@H](C(=O)N[C@H]4C[C@@H]4c4ccccc4)C3)cc2)C[C@H]1C(=O)N[C@H]1C[C@@H]1c1ccccc1	650 nM		100%	260%	0.1 nM	
O=C(O)[C@@H]1CN(C(=O)c2ccc(C(=O)N3C[C@@H](C(=O)N[C@H]4C[C@@H]4c4ccccc4)[C@H](C(=O)N[C@H]4C[C@@H]4c4ccccc4)C3)cc2)C[C@H]1C(=O)N[C@H]1C[C@@H]1c1ccccc1	> 5000 nM	110%			200 nM	
COC(=O)CCCCCCCCCCCNC(=O)[C@@H]1CN(C(=O)c2ccc(C(=O)N3C[C@@H](C(=O)N[C@H]4C[C@@H]4c4ccccc4)[C@H](C(=O)N[C@H]4C[C@@H]4c4ccccc4)C3)cc2)C[C@H]1C(=O)N[C@H]1C[C@@H]1c1ccccc1		100%			0.2 nM	100%
CCCCCCNC(=O)[C@@H]1CN(C(=O)c2ccc(C(=O)N3C[C@@H](C(=O)N[C@H]4C[C@@H]4c4ccccc4)[C@H](C(=O)N[C@H]4C[C@@H]4c4ccccc4)C3)cc2)C[C@H]1C(=O)N[C@H]1C[C@@H]1c1ccccc1	80 nM		100%	150%	0.25 nM	
CCCCCCCCCCCCCCCCNC(=O)[C@@H]1CN(C(=O)c2ccc(C(=O)N3C[C@@H](C(=O)N[C@H]4C[C@@H]4c4ccccc4)[C@H](C(=O)N[C@H]4C[C@@H]4c4ccccc4)C3)cc2)C[C@H]1C(=O)N[C@H]1C[C@@H]1c1ccccc1	2.6 nM		110%	75%	0.5 nM	
CC(C)(C)OC(=O)CCOCCOCCOCCNC(=O)[C@@H]1CN(C(=O)c2ccc(C(=O)N3C[C@@H](C(=O)N[C@H]4C[C@@H]4c4ccccc4)[C@H](C(=O)N[C@H]4C[C@@H]4c4ccccc4)C3)cc2)C[C@H]1C(=O)N[C@H]1C[C@@H]1c1ccccc1	500 nM					
CCCCCCCCCCCCCCNC(=O)[C@@H]1CN(C(=O)c2ccc(C(=O)N3C[C@@H](C(=O)N[C@H]4C[C@@H]4c4ccccc4)[C@H](C(=O)N[C@H]4C[C@@H]4c4ccccc4)C3)cc2)C[C@H]1C(=O)N[C@H]1C[C@@H]1c1ccccc1	1.1 nM		150%	100%	0.1 nM	
CCCCCCCCNC(=O)[C@@H]1CN(C(=O)c2ccc(C(=O)N3C[C@@H](C(=O)N[C@H]4C[C@@H]4c4ccccc4)[C@H](C(=O)N[C@H]4C[C@@H]4c4ccccc4)C3)cc2)C[C@H]1C(=O)N[C@H]1C[C@@H]1c1ccccc1	540 nM		100%	240%	0.33 nM	
COC(=O)CCCCCCCNC(=O)[C@@H]1CN(C(=O)c2ccc(C(=O)N3C[C@@H](C(=O)N[C@H]4C[C@@H]4c4ccccc4)[C@H](C(=O)N[C@H]4C[C@@H]4c4ccccc4)C3)cc2)C[C@H]1C(=O)N[C@H]1C[C@@H]1c1ccccc1	240 nM				3.8 nM	
CCCCNC(=O)[C@@H]1CN(C(=O)c2ccc(C(=O)N3C[C@@H](C(=O)N[C@H]4C[C@@H]4c4ccccc4)[C@H](C(=O)N[C@H]4C[C@@H]4c4ccccc4)C3)cc2)C[C@H]1C(=O)N[C@H]1C[C@@H]1c1ccccc1	30 nM		120%	150%	2 nM	
CCNC(=O)[C@@H]1CN(C(=O)c2ccc(C(=O)N3C[C@@H](C(=O)N[C@H]4C[C@@H]4c4ccccc4)[C@H](C(=O)N[C@H]4C[C@@H]4c4ccccc4)C3)cc2)C[C@H]1C(=O)N[C@H]1C[C@@H]1c1ccccc1	360 nM		90%	130%	17 nM	
CC(C)(C)OC(=O)c1ccc(C(=O)NCC(=O)OCCCCCCCCCCCCNC(=O)[C@@H]2CN(C(=O)c3ccc(C(=O)N4C[C@@H](C(=O)N[C@H]5C[C@@H]5c5ccccc5)[C@H](C(=O)N[C@H]5C[C@@H]5c5ccccc5)C4)cc3)C[C@H]2C(=O)N[C@H]2C[C@@H]2c2ccccc2)cc1		100%				130%
COC(=O)CCCCCCCCCNC(=O)[C@@H]1CN(C(=O)c2ccc(C(=O)N3C[C@@H](C(=O)N[C@H]4C[C@@H]4c4ccccc4)[C@H](C(=O)N[C@H]4C[C@@H]4c4ccccc4)C3)cc2)C[C@H]1C(=O)N[C@H]1C[C@@H]1c1ccccc1	17 nM				0.37 nM	
CSCC[C@H](NC(=O)OC(C)(C)C)C(=O)OCCCCCCCCCCCCNC(=O)[C@@H]1CN(C(=O)c2ccc(C(=O)N3C[C@@H](C(=O)N[C@H]4C[C@@H]4c4ccccc4)[C@H](C(=O)N[C@H]4C[C@@H]4c4ccccc4)C3)cc2)C[C@H]1C(=O)N[C@H]1C[C@@H]1c1ccccc1		100%				150%
CC(C)(C)OC(=O)N1CCC[C@H]1C(=O)OCCCCCCCCCCCCNC(=O)[C@@H]1CN(C(=O)c2ccc(C(=O)N3C[C@@H](C(=O)N[C@H]4C[C@@H]4c4ccccc4)[C@H](C(=O)N[C@H]4C[C@@H]4c4ccccc4)C3)cc2)C[C@H]1C(=O)N[C@H]1C[C@@H]1c1ccccc1		90%				100%
CC(C)(C)OC(=O)/C=C/C(=O)NCC(=O)OCCCCCCCCCCCCNC(=O)[C@@H]1CN(C(=O)c2ccc(C(=O)N3C[C@@H](C(=O)N[C@H]4C[C@@H]4c4ccccc4)[C@H](C(=O)N[C@H]4C[C@@H]4c4ccccc4)C3)cc2)C[C@H]1C(=O)N[C@H]1C[C@@H]1c1ccccc1		90%				110%
CC(C)(C)OC(=O)N[C@@H](CCC(=O)OCc1ccccc1)C(=O)OCCCCCCCCCCCCNC(=O)[C@@H]1CN(C(=O)c2ccc(C(=O)N3C[C@@H](C(=O)N[C@H]4C[C@@H]4c4ccccc4)[C@H](C(=O)N[C@H]4C[C@@H]4c4ccccc4)C3)cc2)C[C@H]1C(=O)N[C@H]1C[C@@H]1c1ccccc1		100%				210%
CC[C@H](C)[C@H](NC(=O)OC(C)(C)C)C(=O)OCCCCCCCCCCCCNC(=O)[C@@H]1CN(C(=O)c2ccc(C(=O)N3C[C@@H](C(=O)N[C@H]4C[C@@H]4c4ccccc4)[C@H](C(=O)N[C@H]4C[C@@H]4c4ccccc4)C3)cc2)C[C@H]1C(=O)N[C@H]1C[C@@H]1c1ccccc1		100%				140%
C[C@H](NC(=O)OC(C)(C)C)C(=O)OCCCCCCCCCCCCNC(=O)[C@@H]1CN(C(=O)c2ccc(C(=O)N3C[C@@H](C(=O)N[C@H]4C[C@@H]4c4ccccc4)[C@H](C(=O)N[C@H]4C[C@@H]4c4ccccc4)C3)cc2)C[C@H]1C(=O)N[C@H]1C[C@@H]1c1ccccc1		80%				200%
CC(C)(C)OC(=O)NCC(=O)NCC(=O)OCCCCCCCCCCCCNC(=O)[C@@H]1CN(C(=O)c2ccc(C(=O)N3C[C@@H](C(=O)N[C@H]4C[C@@H]4c4ccccc4)[C@H](C(=O)N[C@H]4C[C@@H]4c4ccccc4)C3)cc2)C[C@H]1C(=O)N[C@H]1C[C@@H]1c1ccccc1		110%				110%
CC(C)(C)OC(=O)NCCOCCCCCCCCCCCCNC(=O)[C@@H]1CN(C(=O)c2ccc(C(=O)N3C[C@@H](C(=O)N[C@H]4C[C@@H]4c4ccccc4)[C@H](C(=O)N[C@H]4C[C@@H]4c4ccccc4)C3)cc2)C[C@H]1C(=O)N[C@H]1C[C@@H]1c1ccccc1		100%				220%
CC(C)(C)OC(=O)CNC(=O)CCCCCCCCCCCNC(=O)[C@@H]1CN(C(=O)c2ccc(C(=O)N3C[C@@H](C(=O)N[C@H]4C[C@@H]4c4ccccc4)[C@H](C(=O)N[C@H]4C[C@@H]4c4ccccc4)C3)cc2)C[C@H]1C(=O)N[C@H]1C[C@@H]1c1ccccc1		100%				70%
O=C(NCCCCCCCCCCO)[C@@H]1CN(C(=O)c2ccc(C(=O)N3C[C@@H](C(=O)N[C@H]4C[C@@H]4c4ccccc4)[C@H](C(=O)N[C@H]4C[C@@H]4c4ccccc4)C3)cc2)C[C@H]1C(=O)N[C@H]1C[C@@H]1c1ccccc1	50 nM				0.5 nM	
